The values that follow come from ChEMBL document CHEMBL4196177, “Synthesis, Evaluation, and Structure-Activity Relationship Study of Lanosterol Derivatives To Reverse Mutant-Crystallin-Induced Protein Aggregation” (J Med Chem, 2018).

Positions count from the first letter of the chain named. The source made the active and inactive calls. No cut-off for these calls is given here.

Assay [1] has as its system T1, Beta-crystallin B2 (Homo sapiens), P43320 [V187E].
T1 sequence (whole entry): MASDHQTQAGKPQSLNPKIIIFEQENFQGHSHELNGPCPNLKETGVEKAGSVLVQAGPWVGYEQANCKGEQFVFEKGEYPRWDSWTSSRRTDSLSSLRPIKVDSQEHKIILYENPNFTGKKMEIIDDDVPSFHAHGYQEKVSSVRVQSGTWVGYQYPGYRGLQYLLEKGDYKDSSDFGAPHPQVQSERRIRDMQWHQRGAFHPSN
Briefly: Inhibition of beta-crystallin B2 V187E mutant (unknown origin)-induced cytotoxicity in human HeLa cells assessed as increase in cell viability at 0.04 to 4 uM incubated for 12 hrs by CCK8 assay. It counts as cell-based. In general terms: Tetrazolium dyes change colour on reduction, which living cells bring about.

Assay [2] shares this test system. Briefly: Inhibition of beta-crystallin B2 V187E mutant (unknown origin)-induced cytotoxicity in human HLE-B3 cells assessed as increase in cell viability at 0.04 to 4 uM incubated for 12 hrs by CCK8 assay. It counts as cell-based.
For assay [3], the system named is T2, Gamma-crystallin D (Homo sapiens), P07320 [W43R].
T2 sequence (whole entry): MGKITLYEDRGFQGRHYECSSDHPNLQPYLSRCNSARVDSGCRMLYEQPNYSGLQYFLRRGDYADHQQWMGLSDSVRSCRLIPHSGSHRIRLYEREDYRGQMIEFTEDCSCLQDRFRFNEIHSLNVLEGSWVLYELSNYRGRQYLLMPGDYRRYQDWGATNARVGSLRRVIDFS
The assay is described as follows: Inhibition of gamma-crystallin D W43R mutant (unknown origin)-induced cytotoxicity in human HeLa cells assessed as increase in cell viability at 0.04 to 4 uM incubated for 12 hrs by CCK8 assay. It counts as cell-based.

The test system is the same in assay [4]. The assay is described as follows: Inhibition of gamma-crystallin D W43R mutant (unknown origin)-induced cytotoxicity in human HLE-B3 cells assessed as increase in cell viability at 0.04 to 4 uM incubated for 12 hrs by CCK8 assay. It counts as cell-based.
In assay [5] the test system is T3, Alpha-crystallin A chain (Homo sapiens), P02489 [Y118D].
T3 sequence (whole entry): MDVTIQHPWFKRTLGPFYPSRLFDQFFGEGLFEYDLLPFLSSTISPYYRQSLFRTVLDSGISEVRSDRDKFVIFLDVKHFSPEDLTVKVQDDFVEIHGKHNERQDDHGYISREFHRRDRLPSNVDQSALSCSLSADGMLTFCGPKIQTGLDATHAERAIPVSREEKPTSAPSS
Briefly: Inhibition of alpha-crystallin A Y118D mutant (unknown origin)-induced cytotoxicity in human HeLa cells assessed as increase in cell viability at 0.04 to 4 uM incubated for 12 hrs by CCK8 assay. It counts as cell-based.

Assay [6] concerns T4, Gamma-crystallin C (Homo sapiens), P07315 [G129C].
T4 sequence (whole entry): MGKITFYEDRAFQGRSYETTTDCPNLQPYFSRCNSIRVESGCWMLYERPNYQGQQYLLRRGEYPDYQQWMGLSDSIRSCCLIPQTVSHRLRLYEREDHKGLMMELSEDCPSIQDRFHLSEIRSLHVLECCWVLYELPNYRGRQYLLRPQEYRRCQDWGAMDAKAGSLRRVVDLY
The assay is described as follows: Inhibition of gamma-crystallin C G129C mutant (unknown origin)-induced cytotoxicity in human HLE-B3 cells assessed as increase in cell viability at 0.04 to 4 uM incubated for 12 hrs by CCK8 assay. It counts as cell-based.

The species named for another assay is Homo sapiens. Briefly: Increase in cell viability of human HLE-B3 cells transfected with peGFP-N1 at 0.04 to 4 uM incubated for 12 hrs by CCK8 assay. It counts as functional.
The test system of assay [7] is T5, Alpha-crystallin B chain (Homo sapiens), P02511 [R120G].
T5 sequence (whole entry): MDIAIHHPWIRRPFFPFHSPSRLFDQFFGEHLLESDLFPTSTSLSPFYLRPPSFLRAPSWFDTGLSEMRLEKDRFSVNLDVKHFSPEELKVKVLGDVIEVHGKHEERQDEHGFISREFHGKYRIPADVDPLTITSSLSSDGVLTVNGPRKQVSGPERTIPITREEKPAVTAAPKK
The assay is described as follows: Inhibition of alpha-crystallin B R120G mutant (unknown origin)-induced cytotoxicity in human HeLa cells assessed as increase in cell viability at 0.04 to 4 uM incubated for 12 hrs by CCK8 assay. It counts as cell-based.

The test system of assay [8] is T4, Gamma-crystallin C (Homo sapiens), P07315 [G129C]. The assay is described as follows: Inhibition of gamma-crystallin C G129C mutant (unknown origin)-induced cytotoxicity in human HeLa cells assessed as increase in cell viability at 0.04 to 4 uM incubated for 12 hrs by CCK8 assay. It counts as cell-based.
The subject of assay [9] is T3, Alpha-crystallin A chain (Homo sapiens), P02489 [Y118D]. Briefly: Inhibition of alpha-crystallin A Y118D mutant (unknown origin)-induced cytotoxicity in human HLE-B3 cells assessed as increase in cell viability at 0.04 to 4 uM incubated for 12 hrs by CCK8 assay. It counts as cell-based.
Assay [10] relates to T5, Alpha-crystallin B chain (Homo sapiens), P02511 [R120G]. The assay is described as follows: Inhibition of alpha-crystallin B R120G mutant (unknown origin)-induced cytotoxicity in human HLE-B3 cells assessed as increase in cell viability at 0.04 to 4 uM incubated for 12 hrs by CCK8 assay. It counts as cell-based.
The subject of another assay is HeLa. The assay is described as follows: Increase in cell viability of human HeLa cells transfected with peGFP-N1 at 0.04 to 4 uM incubated for 12 hrs by CCK8 assay. It counts as functional, cell-based.
The subject of assay [11] is T4, Gamma-crystallin C (Homo sapiens), P07315 [G129C]. The assay is described as follows: Induction of redissolving of aggregated gamma-crystallin C G129C mutant (unknown origin) at 200 uM incubated for 24 hrs by ThT-fluorescence based assay. An outline of the steps:
(§1)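 Purified mutant crystallin proteins, pre-formed into amyloid-like fibrils, were treated with compounds delivered in liposomes, with a liposome-only vehicle control. Redissolution was read as thioflavin T (ThT) fluorescence, n = 3.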

Assay [12] relates to T6, Alpha-crystallin A chain (Homo sapiens), P02489 [R116H].
T6 sequence (whole entry): T3 sequence (whole entry) with R116H, D118Y
The assay is described as follows: Induction of redissolving of aggregated alpha-crystallin A R116H mutant (unknown origin) at 200 uM incubated for 24 hrs by ThT-fluorescence based assay. An outline of the steps: as §1

For assay [13], the system named is T7, Alpha-crystallin A chain (Homo sapiens), P02489 [R116C].
T7 sequence (whole entry): T3 sequence (whole entry) with R116C, D118Y
Briefly: Induction of redissolving of aggregated alpha-crystallin A R116C mutant (unknown origin) at 200 uM incubated for 24 hrs by transmission-electron-microscopy. Put shortly:
(§2)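 Pre-formed amyloid-like fibrils of mutant crystallin proteins were treated with compounds in liposomes or with a liposome vehicle. Fibrillar structures were then examined by negative-stain transmission electron microscopy.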

Assay [14] deals with T3, Alpha-crystallin A chain (Homo sapiens), P02489 [Y118D]. Briefly: Induction of redissolving of aggregated alpha-crystallin A Y118D mutant (unknown origin) at 200 uM incubated for 24 hrs by ThT-fluorescence based assay. Put shortly: as §1
Assay [15] deals with T2, Gamma-crystallin D (Homo sapiens), P07320 [W43R]. Briefly: Induction of redissolving of aggregated gamma-crystallin D W43R mutant (unknown origin) at 200 uM incubated for 24 hrs by ThT-fluorescence based assay. Put shortly: as §1
Assay [16] relates to T3, Alpha-crystallin A chain (Homo sapiens), P02489 [Y118D]. Briefly: Induction of redissolving of aggregated alpha-crystallin A Y118D mutant (unknown origin) at 200 uM incubated for 24 hrs by transmission-electron-microscopy. Put shortly:
as §2

In the case of `C[C@H](CCCC(C)(C)O)[C@H]1CC[C@@]2(C)C3=C(CC[C@]12C)[C@@]1(C)C[C@@H](F)[C@H](O)C(C)(C)[C@@H]1CC3`, the inhibition result in assay [1], in assay [2], in assay [3], in assay [4], in [5] and in assay [6] was “Active” throughout. In addition, the inhibition result in [7], in assay [8], in assay [9] and in assay [10] was “Active” throughout. Also, the outcome in the assay filed under Homo sapiens and in the assay with HeLa was Active.

As to `C[C@H](CCCC(C)(C)O)[C@H]1CC[C@@]2(C)C3=C(CC[C@]12C)[C@@]1(C)CCC(=O)C(C)(C)[C@@H]1CC3`, the inhibition result in assay [1], in assay [2], in assay [3], in assay [4], in assay [5] and in assay [6] was “Active” each time. For the same molecule, the inhibition entry in assay [7], in assay [8], in [9] and in [10] was “Active” each time. The result in the assay filed under Homo sapiens and in the assay on HeLa was Active.

On to `C[C@H](CCCC(C)(C)O)[C@H]1CC[C@@]2(C)C3=C(CC[C@]12C)[C@@]1(C)C[C@@H](F)[C@@H](O)C(C)(C)[C@@H]1CC3`, for which the inhibition entry in assay [1], in [2], in assay [3], in assay [4], in assay [5] and in [6] was “Active” throughout. Further, the inhibition result in assay [7], in assay [8], in assay [9] and in assay [10] was “Active” each time. Moreover, the result in the assay filed under Homo sapiens and with HeLa was Active.

For the molecule `C[C@H](CCCC(C)(C)O)[C@H]1CC[C@@]2(C)C3=CC[C@H]4C(C)(C)[C@@H](O)CC[C@]4(C)C3=CC[C@]12C`, the inhibition entry in assay [1], in [2], in assay [3], in assay [4], in [5] and in assay [6] was “Active” throughout. Moreover, the inhibition entry in assay [7], in assay [8], in assay [9] and in [10] was “Active” each time. Further, the result in the assay listed under Homo sapiens and in the assay on HeLa was Active.

On to `C[C@H](CCCC(C)(C)O)[C@H]1CC[C@@]2(C)[C@@]34CC[C@H]5C(C)(C)/C(=N/O)CC[C@]5(C)[C@]3(CC[C@]12C)O4`, for which the outcome in assay [11], in [12], in [13], in assay [14], in [15] and in assay [16] was inactive.

Turning to `C[C@H](CCCC(C)(C)O)[C@H]1CC[C@@]2(C)C3=C(CC[C@]12C)[C@@]1(C)CC[C@H](O)C(C)(C)[C@@H]1CC3`, the result (in [11]; in assay [12]; in [13]; in [14]; in the assay listed under Homo sapiens; in assay [15]) was Active. The result (in the assay on HeLa; in [16]) was Active. Also, the inhibition result in assay [1], in assay [2], in assay [3], in assay [4], in assay [5] and in [6] was “Active” in each case. Further, the inhibition entry in assay [7], in assay [8], in [9] and in [10] was “Active” in each case.
